Test results as given in ChEMBL document CHEMBL1125789, “Synthesis and selective class III antiarrhythmic activity of novel N-heteroaralkyl-substituted 1-(aryloxy)-2-propanolamine and related propylamine derivatives” (J Med Chem, 1991).

How the values were obtained:
Canis familiaris [1] = assay: Atrial effective refractory period by the compound in open chest anesthetized dog, after iv administration at a dose of 0.05 mg/kg.; format: functional, Canis lupus familiaris, Cardiac atrium
How it was run: (§1)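 Open-chest mongrel dogs under sodium pentobarbital anesthesia (30 mg/kg iv plus 5 mg/kg per h), paced at basic cycle length 300 ms. Atrial effective refractory period was determined by electrical stimulation before and after iv or intraduodenal compound and reported as change from control.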

Canis familiaris [2] = assay: Ventricular effective refractory period by the compound in open chest anesthetized dog, after iv administration at a dose of 0.25 mg/kg.; format: functional, Canis lupus familiaris, Heart
Canis familiaris [3] = species: Canis familiaris; assay: Maximum rate of rise of the upstroke of transmembrane potential, in canine Purkinje Fibers at a concentration of 0.03 uM at 300 ms (simulating tachycardia); format: functional; settings: Canis lupus familiaris, Purkinje fiber
How it was run: (§2)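 Isolated canine Purkinje fiber bundles were driven by square-wave pulses 2.0 ms long at 2× threshold and equilibrated ≥1 h to steady state. Each concentration was superfused 45–60 min before recording, and action potentials were sampled at 4–6 sites per fiber in control and after drug, giving Vmax and APD to −60 mV.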

Canis familiaris [4] = assay: Mean arterial pressure by the compound in open chest anesthetized dog, after iv administration at a dose of 0.25 mg/kg.; format: functional, Canis lupus familiaris, Artery
How it was run: (§3)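 Hemodynamics (heart rate, mean arterial pressure) recorded in pentobarbital-anesthetized (30 mg/kg iv, 5 mg/kg per h maintenance) open-chest mongrel dogs during the refractoriness study at BCL 300 ms. Readings were taken before and after iv or intraduodenal compound and expressed as change from control.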

Canis familiaris [5] = assay: Atrial conduction time by the compound in open chest anesthetized dog, after iv administration at a dose of 0.50 mg/kg.; format: functional, Canis lupus familiaris, Cardiac atrium; settings: dose 0.5 mg/kg
How it was run: (§4)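 Mongrel dogs anesthetized with sodium pentobarbital (30 mg/kg iv, then 5 mg/kg per h), chest opened, paced at BCL 300 ms. Atrial conduction time was taken as the interval between electrograms recorded at the proximal and distal sites of the atrial recording electrode array, before and after iv or intraduodenal dosing. Values are changes from control.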

Canis familiaris [6] = species: Canis familiaris; assay: Maximum rate of rise of the upstroke of transmembrane potential, in canine Purkinje Fibers at a concentration of 0.10 uM at 1000 ms (simulating normal heart rate); format: functional; settings: Canis lupus familiaris, Purkinje fiber; how it was run: as §2
Canis familiaris [7] = assay: Mean arterial pressure by the compound in open chest anesthetized dog, after iv administration at a dose of 0.50 mg/kg.; format: functional, Canis lupus familiaris, Artery; settings: dose 0.5 mg/kg; how it was run: as §3
Canis familiaris [8] = species: Canis familiaris; assay: Repolarization to reach -60mV, in canine Purkinje Fibers at a concentration of 0.10 uM at 300 ms (simulating tachycardia); format: functional, Canis lupus familiaris, Purkinje fiber; how it was run: as §2
Canis familiaris [9] = species: Canis familiaris; assay: Maximum rate of rise of the upstroke of transmembrane potential, in canine Purkinje Fibers at a concentration of 0.10 uM at 300 ms (simulating tachycardia); format: functional; settings: Canis lupus familiaris, Purkinje fiber; how it was run: as §2
Canis familiaris [10] = assay: Heart beat by the compound in open chest anesthetized dog, after iv administration at a dose of 0.05 mg/kg.; format: functional, Canis lupus familiaris; how it was run: as §3
Canis familiaris [11] = assay: Ventricular effective refractory period by the compound in open chest anesthetized dog, after iv administration at a dose of 0.50 mg/kg.; format: functional, Canis lupus familiaris, Heart; settings: dose 0.5 mg/kg
Canis familiaris [12] = species: Canis familiaris; assay: repolarization to reach -60mV, in canine Purkinje Fibers at a concentration of 0.03 uM at 1000 ms (simulating normal heart rate); format: functional, Canis lupus familiaris, Purkinje fiber
How it was run: (§5)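 Purkinje fiber bundles were stimulated with square-wave current pulses of 2.0 ms at twice threshold and equilibrated for at least 1 h, or until action potential parameters were steady. Each concentration was superfused for 45-60 min to reach steady state. Action potentials were recorded at four to six sites per fiber, under control and after drug.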

Canis familiaris [13] = species: Canis familiaris; assay: Maximum rate of rise of the upstroke of transmembrane potential, in canine Purkinje Fibers at a concentration of 0.01 uM at 300 ms (simulating tachycardia); format: functional; settings: Canis lupus familiaris, Purkinje fiber; how it was run: as §2
Canis familiaris [14] = assay: Ventricular conduction time by the compound in open chest anesthetized dog, after iv administration at a dose of 0.25 mg/kg.; format: functional, Canis lupus familiaris, Heart
How it was run: (§6)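 Mongrel dogs were anesthetized with sodium pentobarbital (30 mg/kg iv, then 5 mg/kg per h), the chest opened, and the heart paced at BCL 300 ms. Compound was given iv or intraduodenally. Ventricular conduction time was taken as the interval between electrograms at the proximal and distal sites of the recording electrode array. 2-5 dogs per dose.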

Canis familiaris [15] = assay: Heart beat by the compound in open chest anesthetized dog, after iv administration at a dose of 0.25 mg/kg.; format: functional, Canis lupus familiaris; how it was run: as §3
Canis familiaris [16] = assay: Mean arterial pressure by the compound in open chest anesthetized dog, after iv administration at a dose of 0.05 mg/kg.; format: functional, Canis lupus familiaris, Artery; how it was run: as §3
Canis familiaris [17] = species: Canis familiaris; assay: Maximum rate of rise of the upstroke of transmembrane potential, in canine Purkinje Fibers at a concentration of 0.01 uM at 1000 ms (simulating normal heart rate); format: functional; settings: Canis lupus familiaris, Purkinje fiber; how it was run: as §2
Canis familiaris [18] = species: Canis familiaris; assay: repolarization to reach -60mV, in canine Purkinje Fibers at a concentration of 0.01 uM at 1000 ms (simulating normal heart rate); format: functional, Canis lupus familiaris, Purkinje fiber; how it was run: as §5
Canis familiaris [19] = assay: Atrial effective refractory period by the compound in open chest anesthetized dog, after iv administration at a dose of 0.25 mg/kg.; format: functional, Canis lupus familiaris, Cardiac atrium; how it was run: as §1
Canis familiaris [20] = assay: Atrial effective refractory period by the compound in open chest anesthetized dog, after iv administration at a dose of 0.50 mg/kg.; format: functional, Canis lupus familiaris, Cardiac atrium; settings: dose 0.5 mg/kg; how it was run: as §1
Canis familiaris [21] = assay: Atrial conduction time by the compound in open chest anesthetized dog, after iv administration at a dose of 0.25 mg/kg.; format: functional, Canis lupus familiaris, Cardiac atrium; how it was run: as §4
Canis familiaris [22] = assay: Heart beat by the compound in open chest anesthetized dog, after iv administration at a dose of 0.50 mg/kg.; format: functional, Canis lupus familiaris; settings: dose 0.5 mg/kg; how it was run: as §3
Canis familiaris [23] = assay: Ventricular conduction time by the compound in open chest anesthetized dog, after iv administration at a dose of 0.50 mg/kg.; format: functional, Canis lupus familiaris, Heart; settings: dose 0.5 mg/kg; how it was run: as §6
Canis familiaris [24] = assay: Atrial conduction time by the compound in open chest anesthetized dog, after iv administration at a dose of 0.05 mg/kg.; format: functional, Canis lupus familiaris, Cardiac atrium; how it was run: as §4
Canis familiaris [25] = assay: Ventricular conduction time by the compound in open chest anesthetized dog, after iv administration at a dose of 0.05 mg/kg.; format: functional, Canis lupus familiaris, Heart; how it was run: as §6
Canis familiaris [26] = species: Canis familiaris; assay: Maximum rate of rise of the upstroke of transmembrane potential, in canine Purkinje Fibers at a concentration of 0.03 uM at 1000 ms (simulating normal heart rate); format: functional; settings: Canis lupus familiaris, Purkinje fiber; how it was run: as §2
Canis familiaris [27] = species: Canis familiaris; assay: Repolarization to reach -60mV, in canine Purkinje Fibers at a concentration of 0.01 uM at 300 ms (simulating tachycardia); format: functional, Canis lupus familiaris, Purkinje fiber; how it was run: as §2
Canis familiaris [28] = species: Canis familiaris; assay: repolarization to reach -60mV, in canine Purkinje Fibers at a concentration of 0.10 uM at 1000 ms (simulating normal heart rate); format: functional, Canis lupus familiaris, Purkinje fiber; how it was run: as §5
Canis familiaris [29] = assay: Ventricular effective refractory period by the compound in open chest anesthetized dog, after iv administration at a dose of 0.05 mg/kg.; format: functional, Canis lupus familiaris, Heart
Canis familiaris [30] = species: Canis familiaris; assay: Repolarization to reach -60mV, in canine Purkinje Fibers at a concentration of 0.03 uM at 300 ms (simulating tachycardia); format: functional, Canis lupus familiaris, Purkinje fiber; how it was run: as §2

Row | Compound | AERP (Canis familiaris [1]) | VERP (Canis familiaris [2]) | Vmax (Canis familiaris [3]) | MBP (Canis familiaris [4]) | Vmax (Canis familiaris [6]) | APD (Canis familiaris [8]) | Vmax (Canis familiaris [9]) | HR (Canis familiaris [10]) | APD (Canis familiaris [12]) | Vmax (Canis familiaris [13]) | VCT (Canis familiaris [14]) | HR (Canis familiaris [15]) | MBP (Canis familiaris [16]) | Vmax (Canis familiaris [17]) | APD (Canis familiaris [18]) | AERP (Canis familiaris [19]) | ACT (Canis familiaris [21]) | ACT (Canis familiaris [24]) | VCT (Canis familiaris [25]) | Vmax (Canis familiaris [26]) | other results
1 | CN(CCOc1ccc(NS(C)(=O)=O)cc1)CCc1ccc(NS(C)(=O)=O)cc1 [DOFETILIDE] | 46 | 25 | 7 | 1 | 5 | 29% | 5 | -14 | 67% | 4 | -5 | -21 | 1 | 4 | 37% | 60 | -6 | -4 | -4 | 2 | ACT (Canis familiaris [5]): -9; MBP (Canis familiaris [7]): -2; VERP (Canis familiaris [11]): 27; AERP (Canis familiaris [20]): 65; HR (Canis familiaris [22]): -24; VCT (Canis familiaris [23]): -4; APD (Canis familiaris [27]): 22%; APD (Canis familiaris [28]): 85%; VERP (Canis familiaris [29]): 23
2 | CN(CCCOc1ccc(NS(C)(=O)=O)cc1)Cc1ccc2cc(NS(C)(=O)=O)ccc2n1 | 53 | 36 | -9 | 4 | -12 | 22% | -14 | -16 | 56% | -1 | -3 | -26 | 4 | -1 | 36% | 70 | -4 | -5 | -1 | -8 | APD (Canis familiaris [30]): 17%; APD (Canis familiaris [27]): 15%; APD (Canis familiaris [28]): 73%; VERP (Canis familiaris [29]): 26
